Results from ChEMBL document CHEMBL2203212, “Peptides and Pseudopeptides as SIRT6 Deacetylation Inhibitors” (ACS Med Chem Lett, 2012).
Active and inactive are the calls of the source. No cut-off for these calls is given here. Square brackets hold non-standard residues; d marks the D form. Peptide text beside a SMILES is read from it. Lys(Thioacetyl) = CC(=S)NCCCC[C@H](N)C(=O)O

These compounds were tested against T1, NAD-dependent protein deacylase sirtuin-6 (Homo sapiens, UniProt Q8N6T7) (assay: Inhibition of human recombinant SIRT6 assessed as 7-amino-4-methylcoumarin labelled Arg-His-Lys-Lys(epsilon-acetyl) substrate deacetylation at 200 uM after 90 mins by Fluor-de-Lys assay).
T1 sequence (Q8N6T7 whole entry): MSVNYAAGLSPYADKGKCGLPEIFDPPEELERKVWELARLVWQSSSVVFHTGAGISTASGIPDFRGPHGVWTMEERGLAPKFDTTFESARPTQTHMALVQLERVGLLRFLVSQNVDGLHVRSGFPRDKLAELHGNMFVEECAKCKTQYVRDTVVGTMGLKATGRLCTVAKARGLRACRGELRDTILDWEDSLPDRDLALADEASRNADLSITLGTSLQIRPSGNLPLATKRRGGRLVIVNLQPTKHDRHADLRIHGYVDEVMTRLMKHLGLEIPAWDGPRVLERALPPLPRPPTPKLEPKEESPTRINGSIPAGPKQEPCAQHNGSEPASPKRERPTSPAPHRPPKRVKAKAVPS
Summary of the method: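 Single-point screen at 200 μM in a commercial in vitro SIRT6 deacetylation activity kit with Fluor de Lys fluorescence read-out, reported as percent inhibition of deacetylation.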
With `CC(=S)NCCCC[C@H](NC(=O)OCc1ccccc1)C(=O)Nc1ccccc1` the inhibition was 36%. `CC(=[Se])NCCCC[C@H](NC(=O)OCc1ccccc1)C(=O)Nc1ccccc1` showed an inhibition of 62%. With `CC(=S)NCCCC[C@H](NC(=O)[C@@H]1CCCN(C(=O)OC(C)(C)C)C1)C(=O)N[C@@H](C)C(=O)O` the inhibition was “Active”. With `CC(=S)NCCCC[C@H](NC(=O)OCc1ccccc1)C(=O)NC1CCCCC1` the inhibition was “Active”. In the case of `CC(=O)N[C@@H](C)C(=O)N[C@@H](CCCCNC(=S)CC(C)C)C(=O)N[C@@H](C)C(=O)O`, the inhibition is reported as “Active”. For `CC(=S)NCCCC[C@H](NC(=O)CCc1ccccc1)C(=O)N[C@@H](C)C(=O)O`, the inhibition was “Active”. `CSCC[C@H](NC(=O)[C@@H](NC(=O)[C@H](CCCCNC(C)=S)NC(=O)[C@H](CC(=O)O)NC(=O)[C@@H](N)CO)[C@@H](C)O)C(=O)O` (H-SD[Lys(Thioacetyl)]TM-OH) showed an inhibition of 35%. Work on `CC(=O)N[C@@H](C)C(=O)N[C@@H](CCCCNC(=O)C=C(C)C)C(=O)N[C@@H](C)C(=O)O` yielded an inhibition of 26%. Compound `CSCC[C@H](NC(=O)[C@H](CC(C)C)NC(=O)[C@H](CCCCNC(C)=S)NC(=O)[C@H](CCCCN)NC(=O)[C@H](C)N)C(=O)O` (H-AK[Lys(Thioacetyl)]LM-OH) has an inhibition of 91%. For `CC(=O)N[C@@H](C)C(=O)N[C@@H](CCCCNC(=O)CC(C)C)C(=O)N[C@@H](C)C(=O)O`, the inhibition was “Active”. `CC(=O)N[C@@H](C)C(=O)N[C@@H](CCCCNC(C)=S)C(=O)N[C@@H](C)C(=O)O` showed an inhibition of 54%. For `CSCC[C@H](NC(=O)[C@H](CC(C)C)NC(=O)[C@H](CCCCNC(C)=S)NC(=O)[C@H](CCCCN)NC(=O)[C@@H](N)Cc1cnc[nH]1)C(=O)O` (H-HK[Lys(Thioacetyl)]LM-OH), the inhibition was 62%.

What follows are compounds tested against T1, NAD-dependent protein deacylase sirtuin-6 (assay: Inhibition of N-terminal His-tagged human recombinant SIRT6 (13 to 308) expressed in Escherichia coli Rosetta2 cells assessed as FdL-1 peptide substrate deacetylation at 100 uM after 45 mins by Fluor-de-Lys assay).
`Nc1cc2c(nc3c4ccccc4c(N)cc3[n+]2-c2cccc3ccccc23)c2ccccc12` was tested, and the inhibition was 25%. `CN1C[C@H](C(=O)N[C@]2(C)O[C@@]3(O)[C@@H]4CCCN4C(=O)[C@H](Cc4ccccc4)N3C2=O)C=C2c3cccc4[nH]cc(c34)C[C@H]21` was tested, and the inhibition was 25%. In the case of `O=C1c2ccccc2C(=O)c2c(Nc3cc4c5c(ccc6c7ccc8c9c(cc(Nc%10cccc%11c%10C(=O)c%10ccccc%10C%11=O)c(c3c56)c97)-c3ccccc3C8=O)C(=O)c3ccccc3-4)cccc21`, the inhibition is reported as 25%. Work on `O=C(C[n+]1ccc2ccccc2c1)c1ccc2ccc3ccccc3c2c1` yielded an inhibition of 25%. For `Nc1cc2c(nc3c4ccccc4ccc3[n+]2-c2cccc3ccccc23)c2ccccc12`, the inhibition was 25%. With `O=C1c2ccccc2C(=O)c2c1ccc(N1C(=O)c3ccccc3C1=O)c2-c1c(N2C(=O)c3ccccc3C2=O)ccc2c1C(=O)c1ccccc1C2=O` the inhibition was 25%.

These compounds were tested against T1, NAD-dependent protein deacylase sirtuin-6 (assay: Inhibition of human recombinant SIRT6 assessed as 7-amino-4-methylcoumarin labelled Arg-His-Lys-Lys(epsilon-acetyl) substrate deacetylation after 90 mins by Fluor-de-Lys assay).
Summary of the method: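 Commercial in vitro SIRT6 deacetylation kit with Fluor de Lys read-out. The IC50 was determined in two separate runs, each in triplicate, and reported as the average of the six measurements.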
`CC(=[Se])NCCCC[C@H](NC(=O)OCc1ccccc1)C(=O)Nc1ccccc1` gave an IC50 of 285 µM. `CSCC[C@H](NC(=O)[C@H](CC(C)C)NC(=O)[C@H](CCCCNC(C)=S)NC(=O)[C@H](CCCCN)NC(=O)[C@H](C)N)C(=O)O` (H-AK[Lys(Thioacetyl)]LM-OH) showed an IC50 of 47 µM. `CSCC[C@H](NC(=O)[C@H](CC(C)C)NC(=O)[C@H](CCCCNC(C)=S)NC(=O)[C@H](CCCCN)NC(=O)[C@@H](N)Cc1cnc[nH]1)C(=O)O` (H-HK[Lys(Thioacetyl)]LM-OH) showed an IC50 of 78 µM.
